Test results from ChEMBL document CHEMBL3046730, “Broad-spectrum antimicrobial activity in vitro of the synthetic peptide D4E1” (J Agric Food Chem, 2001).
The source made the active and inactive calls. The rule behind the calls is not given here.

What was measured:
Aspergillus flavus [1] = test: Antifungal activity against Aspergillus flavus 70-GFP assessed as reduction in spore germination at 12.5 uM after 8 hr by microscopic analysis relative to control; assay type: functional, organism-based
Procedure, shortened: (§1)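 Nongerminated A. flavus 70-GFP conidia (10⁶/mL) exposed to 0–25 µM peptide in 1% PDB, 8 h at 30 °C. Proportion of germinating conidia scored; GFP fluorescence microscopy (ex 480, em 530 nm). Experiment repeated twice; one-way ANOVA with Tukey separation.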

Aspergillus flavus [2] = test: Antifungal activity against Aspergillus flavus 70-GFP assessed as thick germ tube at 25 uM after 8 hr by microscopic analysis relative to control; assay type: functional, organism-based
Procedure, shortened: (§2)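 A. flavus 70-GFP conidia (10⁶/mL) incubated 8 h at 30 °C with 0–25 µM peptide in 1% PDB. Germ tube and spore morphology examined by GFP fluorescence microscopy (excitation 480 nm, emission 530 nm). Repeated twice.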

Rhizoctonia solani [3] = test: Antifungal activity against Rhizoctonia solani SRRC 1443 assessed as thin hyphae at 20 uM after 48 hr by microscopic analysis; assay type: functional, organism-based
Berkeleyomyces basicola = test: Antifungal activity against Thielaviopsis basicola SRRC 1277 after 24 to 48 hr; assay type: functional, organism-based
Procedure, shortened: (§3)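 Conidia diluted to 10⁴/mL (Fusarium) or 10⁵/mL and germinated 8 h at 30 °C (A. flavus, Fusarium, P. italicum) or overnight at 22 °C. Four 50 µL aliquots spread on PDA, colonies counted after 24–48 h at 30 or 22 °C. Percent mortality vs untreated control fitted by dose–response to give IC50; MIC = complete inhibition; two experiments.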

Rhizoctonia solani [4] = test: Antifungal activity against Rhizoctonia solani SRRC 1443 assessed as rough hyphae at 20 uM after 48 hr by microscopic analysis; assay type: functional, organism-based
Aspergillus flavus [5] = test: Antifungal activity against Aspergillus flavus 70-GFP after 24 to 48 hr; assay type: functional, organism-based
Procedure, shortened: (§4)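 Conidia harvested in 1% PDB (pH 6.0), diluted to 10⁵/mL and germinated before exposure to peptide in 1% PDB. Four 50 µL aliquots plated on PDA and colonies counted after 24–48 h. Percent mortality vs untreated control fitted by dose–response to give IC50; MIC = complete inhibition; each fungus tested at least twice.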

Fusarium oxysporum = test: Antifungal activity against Fusarium oxysporum SRRC 187 after 24 to 48 hr; assay type: functional, organism-based; procedure, shortened: as §3
Rhizoctonia solani [6] = test: Antifungal activity against Rhizoctonia solani SRRC 1443 assessed as jagged hyphae at 20 uM after 48 hr by microscopic analysis; assay type: functional, organism-based
[7] = test system: Globisporangium ultimum var. sporangiiferum; test: Antifungal activity against Pythium ultimum var. sporangiiferum after 48 hr by microplate assay; assay type: functional, organism-based
Procedure, shortened: (§5)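 Mycelia grown in 1% PDB 48 h at 28 °C, 90 rpm, blended, adjusted to ~10⁵ fragments/mL. Fragments incubated in 24-well plates with peptide at 2–40 µM final in 1% PDB, 2 mL total, 48 h at 90 rpm. MIC recorded as lowest concentration completely inhibiting growth; three replicate experiments.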

Aspergillus flavus [8] = test: Antifungal activity against Aspergillus flavus 70-GFP assessed as short germ tube at 25 uM after 8 hr by microscopic analysis relative to control; assay type: functional, organism-based; procedure, shortened: as §2
Alternaria alternata = test: Antifungal activity against Alternaria alternata SRRC 1107 after 24 to 48 hr; assay type: functional, organism-based; procedure, shortened: as §4
Cercospora kikuchii = test: Antifungal activity against Cercospora kikuchii SRRC 1078 after 24 to 48 hr; assay type: functional, organism-based; procedure, shortened: as §3
Penicillium italicum = test: Antifungal activity against Penicillium italicum SRRC 2352 after 24 to 48 hr; assay type: functional, organism-based; procedure, shortened: as §3
Aspergillus flavus [9] = test: Antifungal activity against Aspergillus flavus 70-GFP assessed as vacuolization in spores at 6 uM after 8 hr by microscopic analysis relative to control; assay type: functional, organism-based; procedure, shortened: as §2
Fusarium verticillioides = test: Antifungal activity against Fusarium verticillioides SRRC 1082 after 24 to 48 hr; assay type: functional, organism-based; procedure, shortened: as §3
Claviceps purpurea = test: Antifungal activity against Claviceps purpurea SRRC 118 after 24 to 48 hr; assay type: functional, organism-based; procedure, shortened: as §3
[10] = test system: Pseudomonas amygdali pv. tabaci; test: Antibacterial activity against Pseudomonas syringae pv. tabaci after 24 to 48 hr; assay type: functional, organism-based
Aspergillus flavus [11] = test: Antifungal activity against Aspergillus flavus 70-GFP assessed as reduction in spore germination at 25 uM after 8 hr by microscopic analysis relative to control; assay type: functional; parameters: scale not given: the % may be the effect or the level left; procedure, shortened: as §1
Aspergillus flavus [12] = test: Antifungal activity against Aspergillus flavus 70-GFP assessed as germ tube breakage at 12.5 uM after 8 hr by microscopic analysis relative to control; assay type: functional, organism-based; procedure, shortened: as §2
Rhizoctonia solani [13] = test: Antifungal activity against Rhizoctonia solani SRRC 1443 after 48 hr by microplate assay; assay type: functional, organism-based; details: SRRC 1443, 48 h; procedure, shortened: as §5
Phytophthora cinnamomi = test: Antifungal activity against Phytophthora cinnamomi after 48 hr by microplate assay; assay type: functional, organism-based; procedure, shortened: as §5
Fusarium graminearum = test: Antifungal activity against Fusarium graminearum SRRC 1042 after 24 to 48 hr; assay type: functional, organism-based
Procedure, shortened: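 Conidia harvested in 1% PDB (pH 6.0), diluted to 10⁴ conidia/mL, pregerminated 8 h at 30 °C. Germinated conidia exposed to D4E1 in 1% PDB at 30 °C; four aliquots spread on PDA and colonies counted after 24–48 h at 30 °C. Percent mortality vs 0 µM control; IC50 from dose–response fit of two experiments; MIC = complete growth inhibition.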

Aspergillus flavus [14] = test: Antifungal activity against Aspergillus flavus 70-W after 24 to 48 hr; assay type: functional, organism-based; procedure, shortened: as §3
Verticillium dahliae = test: Antifungal activity against Verticillium dahliae SRRC 1030 after 24 to 48 hr; assay type: functional, organism-based; procedure, shortened: as §3
Phytophthora nicotianae = test: Antifungal activity against Phytophthora parasitica after 48 hr by microplate assay; assay type: functional, organism-based; procedure, shortened: as §5
Rhizoctonia solani [15] = test: Antifungal activity against Rhizoctonia solani SRRC 1443 assessed as appearance of extracellular material surrounding hyphae at 20 uM after 48 hr by microscopic analysis; assay type: functional, organism-based
Aspergillus flavus [16] = test: Antifungal activity against Aspergillus flavus 70-GFP assessed as vacuolization in spores at 12.5 uM after 8 hr by microscopic analysis relative to control; assay type: functional, organism-based; procedure, shortened: as §2
[17] = test system: Colletotrichum destructivum; test: Antifungal activity against Colletotrichum destructivum ATCC 42492 after 24 to 48 hr; assay type: functional, organism-based; procedure, shortened: as §3
Xanthomonas campestris = test: Antibacterial activity against Xanthomonas citri subsp. malvacearum race 18 after 24 to 48 hr; assay type: functional, organism-based, Xanthomonas citri pv. malvacearum
Procedure, shortened: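 X. campestris pv. malvacearum race 18 grown overnight in nutrient broth at 28 °C, 225 rpm, then diluted to 10⁴ CFU/mL. Exposed to D4E1 for 60 min at 28 °C. Four aliquots plated on NB and colonies counted after 24–48 h at 28 °C. Percent mortality vs 0 µM control; IC50 from dose–response curve fit; MIC = complete inhibition; tested twice.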

H-FKLRAKIKVRLRAKIKL-OH
Activity (Aspergillus flavus [1]): Active | Activity (Aspergillus flavus [2]): Active | Activity (Rhizoctonia solani [3]): Active | IC50 (Berkeleyomyces basicola): 520 nM | MIC (Berkeleyomyces basicola): 6 µM | Activity (Rhizoctonia solani [4]): Active | IC50 (Aspergillus flavus [5]): 11000 nM | MIC (Aspergillus flavus [5]): 25 µM | IC50 (Fusarium oxysporum): 2050 nM | MIC (Fusarium oxysporum): 12.5 µM | Activity (Rhizoctonia solani [6]): Active | MIC [7]: 13.3 µM | Activity (Aspergillus flavus [8]): Active | IC50 (Alternaria alternata): 12400 nM | MIC (Alternaria alternata): 25 µM | IC50 (Cercospora kikuchii): 8670 nM | MIC (Cercospora kikuchii): 25 µM | IC50 (Penicillium italicum): 5920 nM | MIC (Penicillium italicum): 25 µM | Activity (Aspergillus flavus [9]): Active | IC50 (Fusarium verticillioides): 880 nM | MIC (Fusarium verticillioides): 12.5 µM | IC50 (Claviceps purpurea): 1600 nM | MIC (Claviceps purpurea): 20 µM | IC50 [10]: 520 nM | MIC [10]: 2.25 µM | Activity (Aspergillus flavus [11]): >75% | Activity (Aspergillus flavus [12]): Active | MIC (Rhizoctonia solani [13]): 26.7 µM | MIC (Phytophthora cinnamomi): 4.67 µM | IC50 (Fusarium graminearum): 2100 nM | MIC (Fusarium graminearum): 25 µM | IC50 (Aspergillus flavus [14]): 7750 nM | MIC (Aspergillus flavus [14]): 25 µM | IC50 (Verticillium dahliae): 600 nM | MIC (Verticillium dahliae): 5.25 µM | MIC (Phytophthora nicotianae): 4.67 µM | Activity (Rhizoctonia solani [15]): Active | Activity (Aspergillus flavus [16]): Active | IC50 [17]: 13000 nM | MIC [17]: 25 µM | IC50 (Xanthomonas campestris): 190 nM | MIC (Xanthomonas campestris): 1.25 µM
